Laboratory results as given in ChEMBL document CHEMBL1124474, “7-[3-(4-acetyl-3-methoxy-2-propylphenoxy)propoxy]-3,4-dihydro-8- propyl-2H-1-benzopyran-2-carboxylic acid: an orally active selective leukotriene B4 receptor antagonist” (J Med Chem, 1989).
The source made the active and inactive calls. The rule behind the calls is not given here.

Legend:
Homo sapiens [1] = assay: Blood plasma levels of compound after 40 mg/kg oral dose of compound at 12 hr; format: functional, organism-based; set-up: dose 40 mg/kg
Summary of the method: (§1)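 Single 40 mg/kg oral dose; blood plasma drug level sampled at 1 h and 12 h after dosing.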

Homo sapiens [2] = species on record: Homo sapiens; assay: Inhibition of human neutrophil leukotriene B4 induced neutrophil degranulation; format: functional
Summary of the method: (§2)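 Human neutrophils (3×10^6 in 1 mL HBSS) preincubated with cytochalasin B (5 µg) 5 min at 37 °C, then compound 7 min, then stimulated 2-20 min with LTB4 5×10^-8 M. Degranulation read as myeloperoxidase released into medium; pellets sonicated in phosphate buffer with 0.4% Triton X-100, supernatants brought to 0.4% Triton, both assayed.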

Cavia porcellus = assay: Topical effective dose when coapplied with phorbol ester (PMA) was assessed by ear weight as a reflection of edema; format: functional
Bos taurus = species on record: Bos taurus; assay: Inhibition of bovine heart phosphodiesterase at 50 uM (no inhibition)
[3] = target: T1, Cysteinyl leukotriene receptor 1 (Cavia porcellus) (UniProt Q2NNR5); assay: Inhibition of binding to the leukotriene D4 receptor at 1*10e-5 M concentration
T1 sequence (whole entry): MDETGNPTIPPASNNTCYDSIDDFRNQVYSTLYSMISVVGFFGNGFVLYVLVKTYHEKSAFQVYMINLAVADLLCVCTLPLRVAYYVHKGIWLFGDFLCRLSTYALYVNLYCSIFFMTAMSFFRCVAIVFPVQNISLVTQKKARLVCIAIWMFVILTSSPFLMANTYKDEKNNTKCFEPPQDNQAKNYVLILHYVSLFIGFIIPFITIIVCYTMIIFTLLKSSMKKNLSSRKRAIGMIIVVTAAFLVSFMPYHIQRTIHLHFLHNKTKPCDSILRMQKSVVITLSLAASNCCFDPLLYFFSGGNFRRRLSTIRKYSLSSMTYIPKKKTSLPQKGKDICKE
Summary of the method: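 Competition binding at LTD4 receptor: protein adjusted to about 0.1 nM receptor with 1 nM [3H]LTD4, 30 min at 24 °C; bound and free ligand separated by filtration. Compound tested at 1×10^-5 M.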

Homo sapiens [4] = species on record: Homo sapiens; assay: Inhibition of human neutrophil leukotriene B4 induced neutrophil chemotaxis; format: functional
Summary of the method: (§3)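 Human neutrophils isolated from citrated peripheral blood by 5% dextran sedimentation, Histopaque centrifugation and hypotonic erythrocyte lysis. 3×10^6 cells/mL in HEPES-buffered HBSS in upper well of modified Boyden chamber; lower well, across polycarbonate membrane, held HBSS or 3×10^-8 M LTB4 ± compound. 90 min, 37 °C; lower-well cells lysed, nuclei counted (Coulter); % inhibition after subtracting mean HBSS random migration.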

Homo sapiens [5] = assay: Blood plasma levels of compound after 40 mg/kg oral dose of compound at 1 hr; format: functional, organism-based; set-up: dose 40 mg/kg; summary of the method: as §1
Homo sapiens [6] = species on record: Homo sapiens; assay: Inhibition of human neutrophil leukotriene B4 induced neutrophil chemotaxis at 10e-5 M compound concentration; NA = not active; format: functional; summary of the method: as §3
Homo sapiens [7] = species on record: Homo sapiens; assay: Inhibition of human neutrophil leukotriene B4 induced neutrophil degranulation at 10e-5 M compound concentration; NA = not active; format: functional; summary of the method: as §2

Row | Compound | Plasma level (Homo sapiens [1]) [µg/mL] | IC50 (Homo sapiens [2]) [nM] | ED50 (Cavia porcellus) [uM ear-1] | inhibition (Bos taurus) | inhibition [3] [%] | IC50 (Homo sapiens [4]) [nM] | Plasma level (Homo sapiens [5]) [µg/mL] | Activity (Homo sapiens [6]) | Activity (Homo sapiens [7])
1 | CCCc1c(OCCCOc2ccc(C(C)=O)c(OC)c2CCC)ccc2c1OC(C(=O)O)CC2 (centres undefined) [SC-41390] | 12 | 1000 | 4.1 | inactive | 4 | 2000 | 7 | – | –
2 | CCCc1c(OCCCOc2ccc3c(c2CCC)OC(C(=O)O)CC3)ccc(C(C)=O)c1O (centres undefined) | – | – | – | – | – | – | – | inactive | inactive
